Laboratory results as given in paper PMC2975716 (Journal of Lipid Research, 2010).
Residue numbers refer to the chain shown, from its start. Read-outs that look alike come from different tables or passages of the source. Marks after values point to notes of the source that are not given here.

Assays:
CETP [1] = molecular target: T1, CETP (Homo sapiens, UniProt P11597); experiment: Transfer of CE from HDL to LDL, scintillation proximity assay; type: biochemical
T1 sequence (P11597 18-493): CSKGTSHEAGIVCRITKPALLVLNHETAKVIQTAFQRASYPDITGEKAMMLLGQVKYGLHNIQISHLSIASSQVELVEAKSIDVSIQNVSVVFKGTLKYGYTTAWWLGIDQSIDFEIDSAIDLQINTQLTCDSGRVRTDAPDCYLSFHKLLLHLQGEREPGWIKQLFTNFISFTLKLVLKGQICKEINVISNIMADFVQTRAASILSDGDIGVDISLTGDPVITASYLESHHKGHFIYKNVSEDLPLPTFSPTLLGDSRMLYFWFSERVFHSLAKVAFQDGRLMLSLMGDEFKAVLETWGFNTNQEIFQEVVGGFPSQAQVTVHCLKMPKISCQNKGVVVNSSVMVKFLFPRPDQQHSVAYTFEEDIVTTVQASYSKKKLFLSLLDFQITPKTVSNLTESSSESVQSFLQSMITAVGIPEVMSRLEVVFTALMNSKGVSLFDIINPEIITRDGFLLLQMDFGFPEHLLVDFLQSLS

C13S CETP = molecular target: T2, C13S CETP (Homo sapiens, UniProt P11597, C30S); experiment: Transfer of CE from HDL to LDL, scintillation proximity assay, C13S mutant; type: biochemical
T2 sequence (P11597 18-493 C30S): T1 sequence (P11597 18-493) with C13S

CETP [2] = molecular target: T1, CETP; type: binding; conditions: 25 µM unlabeled compound, coincubation
CETP [3] = molecular target: T1, CETP; type: binding; conditions: 25 µM unlabeled compound, […] label
JHC-1 = experiment: Binding to antibody JHC-1
[4] = type: in vivo, human; conditions: healthy volunteers, single oral dose 600 mg dalcetrapib
CETP [5] = molecular target: T1, CETP; experiment: CETP ELISA with different capture antibodies, in vitro addition to human plasma; conditions: 0.01-10 µM
Procedure, shortened: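 Test compound dilution series (0.01–10 µM) made in this plasma, held 3 h at 37°C, then assayed by JHC-1-capture/6/6-HRP and 6/2-capture/6/17-HRP ELISAs. Duplicates per donor (n = 14); mean with SD.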

Golden Syrian hamsters = experiment: In vivo macrophage-to-feces RCT study; design: species or system Golden Syrian hamster; conditions: dalcetrapib 100 mg/kg BID, torcetrapib 30 mg/kg QD, anacetrapib 30 mg/kg QD; for [3H]HDL / [3H]plasma: Day 3 after labeled macrophage injection; for [3H]HDL / [3H]plasma / Fecal [3H]total sterols / Fecal total radioactivity: mean ± SD; for Change in liver radioactivity compared with vehicle: day 10, data not shown; for Fecal [3H]total sterols: sum of [3H]neutral sterols and [3H]bile acids; for Fecal [3H]total sterols / Fecal total radioactivity: day 0-10; for Fecal total radioactivity: whole fecal homogenates
CETP [6] = molecular target: T1, CETP; experiment: SPR; type: binding; conditions: 5 µM, 60 s, before and after dalcetrapib-thiol injections
PLTP [7] = molecular target: T3, PLTP (Homo sapiens, UniProt P55058); conditions: concentrations up to 30 µM; cited from earlier work
[8] = cited from earlier work
CETP [9] = molecular target: T1, CETP; experiment: CETP ELISA on plasma of healthy subjects after single oral 600 mg dalcetrapib; type: in vivo; conditions: 22 healthy volunteers
[10] = test system: CETP-induced pre-β-HDL formation; experiment: Quantification of pre-β-HDL by ELISA in incubated human plasma; type: biochemical; conditions: endogenous CETP only, 21 h at 37°C
Procedure, shortened: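 Human plasma with endogenous CETP at 1.25 μg/ml, no rhCETP added, incubated 21 h at 37°C with or without test compound (0.1, 1, 3, 10 µM). Pre-β-HDL quantified by a pre-β1-selective ELISA. Dose effects assessed by ANCOVA with nested factor.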

PLTP [11] = molecular target: T3, PLTP; experiment: PLTP activity; type: biochemical; conditions: concentrations up to 30 µM; data not shown
[12] = read-out: IC50 for transfer of CE from HDL to LDL by rhCETP, mean ± SEM, CETP 0.5 µg/ml, 3 h at 37°C
[13] = read-out: IC50 for transfer of CE from HDL to LDL by C13S CETP mutant, mean ± SEM, CETP 0.5 µg/ml, 3 h at 37°C
[14] = human plasma of seven donors, 3 h at 37°C

T3 sequence (P55058 18-493, species assumed): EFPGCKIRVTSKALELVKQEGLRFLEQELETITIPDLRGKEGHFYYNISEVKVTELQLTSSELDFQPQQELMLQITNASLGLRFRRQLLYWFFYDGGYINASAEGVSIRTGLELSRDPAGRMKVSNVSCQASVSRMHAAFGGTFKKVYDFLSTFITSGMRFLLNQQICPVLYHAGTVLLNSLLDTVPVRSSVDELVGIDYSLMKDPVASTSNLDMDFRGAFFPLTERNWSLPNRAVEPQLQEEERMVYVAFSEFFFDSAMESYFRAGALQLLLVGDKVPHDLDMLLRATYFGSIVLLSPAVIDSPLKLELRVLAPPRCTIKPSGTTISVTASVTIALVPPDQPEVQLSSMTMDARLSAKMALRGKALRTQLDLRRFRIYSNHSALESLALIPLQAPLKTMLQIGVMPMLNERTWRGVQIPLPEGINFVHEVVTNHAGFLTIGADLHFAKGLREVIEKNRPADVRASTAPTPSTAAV

SMILES	IC50 (CETP [1]; [12]) [nM]	IC50 (C13S CETP; [13]) [nM]	Effect on binding of [14C]torcetrapib to immobilized rhCETP (CETP [2])	Displacement of [14C]dalcetrapib-thiol bound to rhCETP (CETP [3]; with 5 mM TCEP)	Decrease in amount of [14C]torcetrapib bound to immobilized rhCETP (CETP [2]) [%]	Change in CETP epitope detection, ELISA with capture antibody 6/2 (CETP [5]; [14])	[3H]HDL (Golden Syrian hamsters)	[3H]plasma (Golden Syrian hamsters) [kBq/ml]	Change in liver radioactivity compared with vehicle (Golden Syrian hamsters) [%]	Fecal [3H]total sterols (Golden Syrian hamsters)	Fecal total radioactivity (Golden Syrian hamsters)	other results
CCC(CC)CC1(C(=O)Nc2ccccc2SSc2ccccc2NC(=O)C2(CC(CC)CC)CCCCC2)CCCCC1 [dalcetrapib-disulfide]	35.2 ± 2.8	> 100000	unaffected	–	–	–	–	–	–	–	–	–
CCC(CC)CC1(C(=O)Nc2ccccc2S)CCCCC1 [dalcetrapib-thiol]	23.7 ± 1.9	> 100000	only marginally decreased	did occur when TCEP was present	–	–	–	–	–	–	–	Displacement of [14C]dalcetrapib-thiol bound to rhCETP (CETP [3]; absence of TCEP, data not shown): not observed; Binding to JHC-1 (JHC-1): did not bind; Maximum plasma dalcetrapib-thiol level [4]: 628.7 ng/mL; Time of maximum plasma dalcetrapib-thiol level [4]: 4 h; t1/2 ([4]; mean ± SD): 25.5 ± 3.9 h
CCOC(=O)N1c2ccc(C(F)(F)F)cc2[C@@H](N(Cc2cc(C(F)(F)F)cc(C(F)(F)F)c2)C(=O)OC)C[C@H]1CC [torcetrapib]	–	–	–	neither torcetrapib nor anacetrapib affected	82	no change in epitope detection	0.32 ± 0.07^c kBq/ml	0.77 ± 0.11	−28.1	11.5 ± 0.5^b % of injected	16.5 ± 0.5^c % of injected	Change in CETP epitope detection, ELISA with capture antibody JHC-1 (CETP [5]; [14]): did not change epitope detection; Binding to rhCETP following saturation of the dalcetrapib binding site (SPR) (CETP [6]): remained unchanged; Effect on PLTP activity (PLTP [7]): neither inhibit nor increase PLTP activity; Fecal sterol excretion in clinical studies [8]: not associated with an increase in fecal sterol excretion
COc1cc(F)c(C(C)C)cc1-c1ccc(C(F)(F)F)cc1CN1C(=O)O[C@H](c2cc(C(F)(F)F)cc(C(F)(F)F)c2)[C@@H]1C [anacetrapib]	–	–	–	neither torcetrapib nor anacetrapib affected	60	–	0.34 ± 0.07^c kBq/ml	0.79 ± 0.11	−9.2	9.7 ± 0.9 % of injected	13.2 ± 1.5 % of injected	Raise of plasma HDL-C in humans [8]: up to 130%
CCC(CC)CC1(C(=O)Nc2ccccc2SC(=O)C(C)C)CCCCC1 [dalcetrapib]	–	–	unaffected	displaced	–	no change in epitope detection	0.28 ± 0.04^c kBq/ml	0.74 ± 0.05	−42.2	12.5 ± 0.5^b % of injected	17.5 ± 0.5^c % of injected	IC50 (CETP [1]): 205 ± 96.3 nM; IC50 (C13S CETP): > 100000 nM; Concentration at which maximum decrease in JHC-1 epitope detection is reached (CETP [5]; human plasma in vitro): 0.5 µM; Concentration from which CETP detection by JHC-1 is decreased (CETP [5]; human plasma in vitro): ≥ 0.1 µM; Change in CETP detection with 6/2 as capture antibody (CETP [9]): no change was detected; Decrease in CETP detection by the JHC-1-based ELISA (CETP [9]; P < 0.001): 30%; Increase in pre-β-HDL ([10]; 1 µM, NS): 4%; Increase in pre-β-HDL ([10]; 3 µM, P < 0.05): 13%; Increase in pre-β-HDL ([10]; 10 µM, P < 0.01): 16%; Effect on PLTP activity (PLTP [11]): neither inhibit nor increase PLTP activity; Raise of HDL-C in humans ([8]; dose of 600 mg): up to 36%
